The results in this text go back to ChEMBL document CHEMBL1938280, “Weight loss effects of quaternary salts of 5-amino-1-(chloromethyl)-1,2-dihydro-3H-benz[e]indoles; structure-activity relationships” (Bioorg Med Chem, 2012).

Data set [1] deals with Mus musculus. Put plainly: Toxicity in C3H/HeN mouse assessed as perceptible deterioration in health at 4.2 uM/kg, ip after 60 days. It counts as organism-based. The following applies: in vivo, 1440 h. The method in brief: (§1)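 Male C3H/HeN mice, about 50 days old and in groups of 4, received one ip dose in 42% aqueous DMSO on day 1 after 7–10 days of baseline monitoring; vehicle-only animals served as controls. Food and water intake and body weight were recorded 2–3 times weekly for 60 days. General health was checked by observing clinical signs.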

Data set [2] deals with Mus musculus. Put plainly: Toxicity in C3H/HeN mouse assessed as loss of appetite at 4.2 uM/kg, ip after 60 days. It counts as organism-based. The following applies: in vivo, 1440 h. In short, it runs like this: as §1
The test system of data set [3] is Mus musculus. The data set can be described thus: Induction of weight loss in C3H/HeN mouse at 1.4 umol/kg, ip after 60 days (reference value: 31.5 +/- 8.2 %). It counts as functional.
The test system of data set [4] is Mus musculus. The data set can be described thus: Induction of weight loss in C3H/HeN mouse at 0.47 umol/kg, ip after 60 days (reference value: 27.7 +/- 4.6 %). It counts as functional.
The test system of data set [5] is Mus musculus. Put plainly: Induction of weight loss in C3H/HeN mouse at 4.2 umol/kg, ip after 60 days (reference value: 30.1 +/- 5.9 %). It counts as functional.
Data set [6] deals with Mus musculus. The data set can be described thus: Toxicity in C3H/HeN mouse assessed as difficulty in eating at 4.2 uM/kg, ip after 60 days. It counts as organism-based. Particulars: in vivo, 1440 h.
The test system of data set [7] is Mus musculus. The data set can be described thus: Toxicity in C3H/HeN mouse assessed as difficulty in drinking at 4.2 uM/kg, ip after 60 days. It counts as organism-based. The following applies: in vivo, 1440 h.
Data set [8] has as its system Mus musculus. The data set can be described thus: Induction of weight loss in C3H/HeN mouse at 1.4 umol/kg, ip after 60 days (reference value: 26.1 +/- 7.9 %). It counts as functional.
Data set [9] has as its system Mus musculus. Put plainly: Induction of weight loss in C3H/HeN mouse at 0.42 umol/kg, ip after 60 days (reference value: 23.6 +/- 3.7 %). It counts as functional.
Data set [10] has as its system Mus musculus. The data set can be described thus: Induction of weight loss in C3H/HeN mouse at 0.14 umol/kg, ip after 60 days (reference value: 41.6 +/- 8.7 %). It counts as functional.
Data set [11] relates to Mus musculus. The data set can be described thus: Induction of weight loss in C3H/HeN mouse at 4.2 umol/kg, ip after 60 days (reference value: 26.1 +/- 7.8 %). It counts as functional.
For data set [12], the system named is Mus musculus. The data set can be described thus: Toxicity in C3H/HeN mouse assessed as mortality at 4.2 umol/kg, ip after 15 days. It counts as organism-based. The following applies: in vivo, 360 h. In short, it runs like this: (§2)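 Male C3H/HeN mice, about 50 days old, in groups of 4. Baseline body weight and food and water intake were recorded for 7–10 days before treatment. A single ip injection in 42% aqueous DMSO was given on day 1, with vehicle-only controls. Body weight and food and water intake were then monitored 2–3 times per week for 60 days, with deaths noted.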

Data set [13] concerns Mus musculus. The data set can be described thus: Toxicity in C3H/HeN mouse assessed as mortality at 4.2 umol/kg, ip. It counts as organism-based. Particulars: in vivo. The method in brief:
as §2

The subject of data set [14] is Mus musculus. Put plainly: Induction of weight loss in C3H/HeN mouse at 4.2 umol/kg, ip after 60 days (reference value: 27.7 +/- 4.6 %). It counts as functional.
Data set [15] concerns Mus musculus. The data set can be described thus: Induction of weight loss in C3H/HeN mouse at 37.8 umol/kg, ip after 60 days (reference value: 31.5 +/- 8.2 %). It counts as functional.
For data set [16], the system named is Mus musculus. Put plainly: Induction of weight loss in C3H/HeN mouse at 12.6 umol/kg, ip after 60 days (reference value: 18.8 +/- 1.8 %). It counts as functional.
In data set [17] the test system is Mus musculus. Put plainly: Toxicity in C3H/HeN mouse assessed as mortality at 117 umol/kg, ip. It counts as organism-based. Particulars: in vivo. In short, it runs like this: as §2
For data set [18], the system named is Mus musculus. Put plainly: Induction of weight loss in C3H/HeN mouse at 50.2 umol/kg, ip after 60 days (reference value: 27.4 +/- 9.4 %). It counts as functional.
Data set [19] has as its system Mus musculus. Put plainly: Induction of weight loss in C3H/HeN mouse at 37.8 umol/kg, ip after 60 days (reference value: 23.9 +/- 4.6 %). It counts as functional.
The test system of data set [20] is Mus musculus. Put plainly: Induction of weight loss in C3H/HeN mouse at 37.8 umol/kg, ip after 60 days (reference value: 35.6 +/- 3.1 %). It counts as functional.
For data set [21], the system named is Mus musculus. The data set can be described thus: Toxicity in C3H/HeN mouse assessed as mortality at 12.6 umol/kg, ip. It counts as organism-based. Particulars: in vivo. The method in brief: as §2
Data set [22] concerns Mus musculus. The data set can be described thus: Induction of weight loss in C3H/HeN mouse at 4.2 umol/kg, ip after 60 days (reference value: 33.3 +/- 5.0 %). It counts as functional.
Data set [23] deals with Mus musculus. Put plainly: Induction of weight loss in C3H/HeN mouse at 12.6 umol/kg, ip after 60 days (reference value: 41.6 +/- 8.7 %). It counts as functional.
Data set [24] relates to Mus musculus. Put plainly: Induction of weight loss in C3H/HeN mouse at 1130 umol/kg, ip after 18 days (reference value: 12.8 +/- 1.5 %). It counts as functional.
The test system of data set [25] is Mus musculus. The data set can be described thus: Induction of weight loss in C3H/HeN mouse at 377 umol/kg, ip after 60 days (reference value: 24.5 +/- 3.5 %). It counts as functional.

On to `Cn1c(C[N+](C)(C)Cc2ccc(/C=C/C(=O)N3CC(CCl)c4c3cc(N)c3ccccc43)cc2)ccc1[N+](=O)[O-].[Br-]` (centres undefined), for which the Activity entry in the data set on Mus musculus [1] is recorded as “Non-toxic”; in the data set on Mus musculus [2], “Non-toxic”; with Mus musculus [3], 19%; with Mus musculus [4], 38.3%; in the data set on Mus musculus [5] it was -4.1%; in the data set on Mus musculus [6], “Non-toxic”. Further, the Activity entry in the data set with Mus musculus [7] is given as “Non-toxic”.

As to `Cn1c(C[N+](C)(C)Cc2ccc(/C=C/C(=O)N3CC(CCl)c4c3cc(N)c3ccccc43)cc2)ccc1S(C)(=O)=O.[Br-]` (centres undefined), the Activity is recorded as -22.8% in the data set with Mus musculus [8], -7.6% in the data set on Mus musculus [9] and 44.1% in the data set with Mus musculus [10].

Take `CN(Cc1ccc(/C=C/C(=O)N2CC(CCl)c3c2cc(N)c2ccccc32)cc1)Cc1ccc([N+](=O)[O-])n1C` (centres undefined): the Activity is 21% in the data set with Mus musculus [11] and “Toxic” in the data set with Mus musculus [12].

`C[N+](C)(C)Cc1ccc(/C=C/C(=O)N2CC(CCl)c3c2cc(N)c2ccccc32)cc1.[Cl-]` (centres undefined): the values for the Activity entry in the data set with Mus musculus [13] and with Mus musculus [4] were “Toxic” and 17%, respectively.

Regarding `Cn1c(C[N+](C)(C)Cc2ccc(/C=C/C(=O)N3CC(CCl)c4c3cc(O)c3ccccc43)cc2)ccc1[N+](=O)[O-].[Br-]` (centres undefined), in the data set with Mus musculus [14], the Activity is reported as 18.8%.

As for `Cn1c(C[N+](C)(C)Cc2ccc(/C=C/C(=O)N3CC(CO)c4c3cc(N)c3ccccc43)cc2)ccc1[N+](=O)[O-].[Br-]` (centres undefined), the figures for the Activity with Mus musculus [15] and with Mus musculus [16] were 18.8% and 23.7%, respectively.

For `Cn1c(C[N+](C)(C)Cc2ccc(/C=C/C(=O)N3CC(CO)c4c3cc(N)c3ccccc43)cc2)ccc1S(C)(=O)=O.[Br-]` (centres undefined), the Activity result in the data set on Mus musculus [17] is listed as “Toxic”; in the data set with Mus musculus [18], 42.6%; in the data set on Mus musculus [19], 36.8%.

Take `CC1CN(C(=O)/C=C/c2ccc(C[N+](C)(C)Cc3ccc([N+](=O)[O-])n3C)cc2)c2cc(N)c3ccccc3c21.[Br-]` (centres undefined): the Activity in the data set with Mus musculus [20] was 43.2%; in the data set on Mus musculus [14] it was 26%.

In the case of `CC1CN(C(=O)/C=C/c2ccc(C[N+](C)(C)Cc3ccc(S(C)(=O)=O)n3C)cc2)c2cc(N)c3ccccc3c21.[Br-]` (centres undefined), the Activity with Mus musculus [20] was determined as 30.4%.

Take `Cn1c(C[N+](C)(C)CCCCCC(=O)N2CC(CCl)c3c2cc(N)c2ccccc32)ccc1S(C)(=O)=O.O=C([O-])C(F)(F)F` (centres undefined): the Activity entry in the data set with Mus musculus [21] is given as “Toxic”; in the data set on Mus musculus [22], 16.8%.

Take `Cn1c(C[N+](C)(C)CCCCCCC(=O)N2CC(CCl)c3c2cc(N)c2ccccc32)ccc1S(C)(=O)=O.O=C([O-])C(F)(F)F` (centres undefined): the Activity is reported as 2.9% with Mus musculus [23] and 11.6% in the data set with Mus musculus [22].

Regarding `CN(N=O)C(=O)N[C@@H](C=O)[C@@H](O)[C@H](O)[C@H](O)CO` [STREPTOZOCIN], the Activity with Mus musculus [24] was -22.1%; with Mus musculus [25], 23.7%.
